In ChEMBL document CHEMBL5724801, “EUbOPEN Chemogenomics Library - Multiplex” (2024):
Several values for one entry are separate records, joined by “and”; a condition that tells them apart may be missing. Equal entries are not always repeated.

Tested on: Fibroblast
Assay: Multiplex assay against human fibroblast
Format: toxicity, cell-based
Summary of the method: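 Per cents of healthy-nucleus cells form the tubulin, mitochondrial-mass and membrane-permeability phenotype values. Live cells were stained at seeding with Hoechst33342, BioTracker Green Microtubule Cytoskeleton Dye, MitoTracker Red and Annexin V Alexa Fluor 680. After compound addition they were imaged on a CQ1 microscope at 37°C and 5% CO2, and CellPathfinder machine-learning gating split them into Hoechst high-intensity objects or normal cells, normal cells into healthy, pyknosed or fragmented nuclei, and pyknosed cells into mitotic or apoptotic.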

[1] = 12 h, 1 µM, compound concentration 1 uM
[2] = 12 h, 10 µM, compound concentration 10 uM
[3] = 24 h, 1 µM, compound concentration 1 uM
[4] = 24 h, 10 µM, compound concentration 10 uM
[5] = 48 h, 1 µM, compound concentration 1 uM
[6] = 48 h, 10 µM, compound concentration 10 uM

For `O=S(=O)(c1ccccc1)c1cnc2c(N3CCNCC3)cccc2c1` [INTEPIRDINE], the “Population Apoptotic (%)” value [1] was 50% and 34%, the “Population Fragmented Nuclei (%)” value [1] was 23% and 28% and the “Population Healthy Nuclei (%)” value [1] was 67% and 47%. The “Population Hoechst High Intensity Objects (%)” value [1] was 3% and 4%, the “Population Membrane Permeable-Phenotype (%)” value [1] was 0% and 7% and the “Population Mitochondria Different-Phenotype (%)” value [1] was 2% and 7%. The “Population Mitotic Cells (%)” value [1] was 50% and 65%, the “Population Normal (%)” value [1] was 96% and 95% and the “Population Pyknosed Nuclei (%)” value [1] was 9% and 24%. For the same molecule, the “Population Tubulin-Different-Phenotype (%)” value [1] was 26% and 61%, the “Total Cell Count” value [1] was 212 and 148 and the “Population Apoptotic (%)” value [2] was 75% and 61%. For the same molecule, the “Population Fragmented Nuclei (%)” value [2] was 22% and 43%, the “Population Healthy Nuclei (%)” value [2] was 62% and 40% and the “Population Hoechst High Intensity Objects (%)” value [2] was 1% and 6%. For the same molecule, the “Population Membrane Permeable-Phenotype (%)” value [2] was 1% and 5%, the “Population Mitochondria Different-Phenotype (%)” value [2] was 8% and 13% and the “Population Mitotic Cells (%)” value [2] was 25% and 38%. For the same molecule, the “Population Normal (%)” value [2] was 98% and 93%, the “Population Pyknosed Nuclei (%)” value [2] was 14% and 16% and the “Population Tubulin-Different-Phenotype (%)” value [2] was 44% and 68%. For the same molecule, the “Total Cell Count” value [2] was 138 and 136, the “Population Apoptotic (%)” value [3] was 54% and 41% and the “Population Fragmented Nuclei (%)” value [3] was 16% and 32%. The “Population Healthy Nuclei (%)” value [3] was 72% and 44%, the “Population Hoechst High Intensity Objects (%)” value [3] was 5% and 0% and the “Population Membrane Permeable-Phenotype (%)” value [3] was 2% and 1%. For the same molecule, the “Population Mitochondria Different-Phenotype (%)” value [3] was 4%, the “Population Mitotic Cells (%)” value [3] was 45% and 58% and the “Population Normal (%)” value [3] was 94% and 99%. For the same molecule, the “Population Pyknosed Nuclei (%)” value [3] was 10% and 24%, the “Population Tubulin-Different-Phenotype (%)” value [3] was 28% and 59% and the “Total Cell Count” value [3] was 212 and 151. The “Population Apoptotic (%)” value [4] was 40% and 91%, the “Population Fragmented Nuclei (%)” value [4] was 28% and 39% and the “Population Healthy Nuclei (%)” value [4] was 65% and 50%. The “Population Hoechst High Intensity Objects (%)” value [4] was 1% and 4%, the “Population Membrane Permeable-Phenotype (%)” value [4] was 0% and 3% and the “Population Mitochondria Different-Phenotype (%)” value [4] was 7% and 15%. For the same molecule, the “Population Normal (%)” value [4] was 98% and 95%, the “Population Pyknosed Nuclei (%)” value [4] was 6% and 10% and the “Population Tubulin-Different-Phenotype (%)” value [4] was 50% and 67%. The “Total Cell Count” value [4] was 152 and 123, the “Population Apoptotic (%)” value [5] was 66% and 52% and the “Population Fragmented Nuclei (%)” value [5] was 22% and 39%. The “Population Healthy Nuclei (%)” value [5] was 69% and 45%, the “Population Hoechst High Intensity Objects (%)” value [5] was 5% and 3% and the “Population Membrane Permeable-Phenotype (%)” value [5] was 0% and 1%. For the same molecule, the “Population Mitochondria Different-Phenotype (%)” value [5] was 2%, the “Population Mitotic Cells (%)” value [5] was 33% and 48% and the “Population Normal (%)” value [5] was 94% and 96%. The “Population Pyknosed Nuclei (%)” value [5] was 7% and 15%, the “Population Tubulin-Different-Phenotype (%)” value [5] was 34% and 54% and the “Total Cell Count” value [5] was 213 and 170. The “Population Apoptotic (%)” value [6] was 63% and 40%, the “Population Fragmented Nuclei (%)” value [6] was 23% and 48% and the “Population Healthy Nuclei (%)” value [6] was 67% and 38%. The “Population Hoechst High Intensity Objects (%)” value [6] was 3% and 6%, the “Population Membrane Permeable-Phenotype (%)” value [6] was 1% and 6% and the “Population Mitochondria Different-Phenotype (%)” value [6] was 15% and 6%. For the same molecule, the “Population Mitotic Cells (%)” value [6] was 36% and 60%, the “Population Normal (%)” value [6] was 96% and 93% and the “Population Pyknosed Nuclei (%)” value [6] was 8% and 12%. For the same molecule, the “Population Tubulin-Different-Phenotype (%)” value [6] was 47% and 57% and the “Total Cell Count” value [6] was 139 and 125.
`C=C(C)[C@H]1CN[C@H](C(=O)O)[C@H]1CC(=O)O` [KAINIC ACID] was tested, and the “Population Fragmented Nuclei (%)” value [1] was 7.74% and 5.42%, the “Population Healthy Nuclei (%)” value [1] was 70.97% and 80.83% and the “Population Hoechst High Intensity Objects (%)” value [1] was 0%. For the same molecule, the “Population Membrane Permeable-Phenotype (%)” value [1] was 7.27% and 2.58%, the “Population Mitochondria Different-Phenotype (%)” value [1] was 7.27% and 10.31% and the “Population Mitotic Cells (%)” value [1] was 93.94% and 72.73%. The “Population Normal (%)” value [1] was 100%, the “Population Pyknosed Nuclei (%)” value [1] was 21.29% and 13.75% and the “Population Tubulin-Different-Phenotype (%)” value [1] was 10% and 19.07%. The “Total Cell Count” value [1] was 155 and 240, the “Population Apoptotic (%)” value [2] was 8.57% and 22.92% and the “Population Fragmented Nuclei (%)” value [2] was 7.35% and 3.47%. The “Population Healthy Nuclei (%)” value [2] was 75.49% and 77.99%, the “Population Hoechst High Intensity Objects (%)” value [2] was 0% and the “Population Membrane Permeable-Phenotype (%)” value [2] was 5.19% and 2.97%. The “Population Mitochondria Different-Phenotype (%)” value [2] was 6.49% and 10.89%, the “Population Mitotic Cells (%)” value [2] was 91.43% and 77.08% and the “Population Normal (%)” value [2] was 100%. For the same molecule, the “Population Pyknosed Nuclei (%)” value [2] was 17.16% and 18.53%, the “Population Tubulin-Different-Phenotype (%)” value [2] was 11.04% and 20.3% and the “Total Cell Count” value [2] was 204 and 259. For the same molecule, the “Population Apoptotic (%)” value [3] was 13.51% and 31.58%, the “Population Fragmented Nuclei (%)” value [3] was 7.78% and 7.44% and the “Population Healthy Nuclei (%)” value [3] was 71.67% and 84.71%. The “Population Hoechst High Intensity Objects (%)” value [3] was 0%, the “Population Membrane Permeable-Phenotype (%)” value [3] was 3.88% and 1.46% and the “Population Mitochondria Different-Phenotype (%)” value [3] was 0.78% and 5.37%. For the same molecule, the “Population Mitotic Cells (%)” value [3] was 86.49% and 68.42%, the “Population Normal (%)” value [3] was 100% and the “Population Pyknosed Nuclei (%)” value [3] was 20.56% and 7.85%. For the same molecule, the “Total Cell Count” value [3] was 180 and 242, the “Population Apoptotic (%)” value [4] was 5.41% and 14.29% and the “Population Fragmented Nuclei (%)” value [4] was 8.53% and 4.49%. For the same molecule, the “Population Healthy Nuclei (%)” value [4] was 73.93% and 85.02%, the “Population Hoechst High Intensity Objects (%)” value [4] was 0% and the “Population Membrane Permeable-Phenotype (%)” value [4] was 8.33% and 2.64%. For the same molecule, the “Population Mitochondria Different-Phenotype (%)” value [4] was 4.49% and 3.52%, the “Population Mitotic Cells (%)” value [4] was 94.59% and 85.71% and the “Population Normal (%)” value [4] was 100%. For the same molecule, the “Population Pyknosed Nuclei (%)” value [4] was 17.54% and 10.49%, the “Population Tubulin-Different-Phenotype (%)” value [4] was 17.31% and 18.5% and the “Total Cell Count” value [4] was 211 and 267. For the same molecule, the “Population Apoptotic (%)” value [5] was 0% and 25%, the “Population Fragmented Nuclei (%)” value [5] was 7.94% and 4.31% and the “Population Healthy Nuclei (%)” value [5] was 88.89% and 87.84%. The “Population Hoechst High Intensity Objects (%)” value [5] was 0%, the “Population Membrane Permeable-Phenotype (%)” value [5] was 0.6% and 1.34% and the “Population Mitochondria Different-Phenotype (%)” value [5] was 15.48% and 5.36%. The “Population Mitotic Cells (%)” value [5] was 100% and 75%, the “Population Normal (%)” value [5] was 100% and the “Population Pyknosed Nuclei (%)” value [5] was 3.17% and 7.84%. The “Total Cell Count” value [5] was 189 and 255, the “Population Apoptotic (%)” value [6] was 36.36% and 23.53% and the “Population Fragmented Nuclei (%)” value [6] was 9.7% and 6.92%. The “Population Healthy Nuclei (%)” value [6] was 85.65% and 86.54%, the “Population Hoechst High Intensity Objects (%)” value [6] was 0% and the “Population Membrane Permeable-Phenotype (%)” value [6] was 2.96% and 2.22%. The “Population Mitotic Cells (%)” value [6] was 63.64% and 76.47%, the “Population Normal (%)” value [6] was 100% and the “Population Pyknosed Nuclei (%)” value [6] was 4.64% and 6.54%. The “Total Cell Count” value [6] was 237 and 260.
